{"source": "ChEMBL document CHEMBL5705905", "about": "“Pharmacological targeting of kinases MST1 and MST2 augments tissue repair and regeneration” (Sci Transl Med, 2016)", "key": {"[1]": {"biological_target": "cGMP-dependent protein kinase 1 (Homo sapiens) (UniProt Q13976)", "sequence (Q13976 whole entry)": "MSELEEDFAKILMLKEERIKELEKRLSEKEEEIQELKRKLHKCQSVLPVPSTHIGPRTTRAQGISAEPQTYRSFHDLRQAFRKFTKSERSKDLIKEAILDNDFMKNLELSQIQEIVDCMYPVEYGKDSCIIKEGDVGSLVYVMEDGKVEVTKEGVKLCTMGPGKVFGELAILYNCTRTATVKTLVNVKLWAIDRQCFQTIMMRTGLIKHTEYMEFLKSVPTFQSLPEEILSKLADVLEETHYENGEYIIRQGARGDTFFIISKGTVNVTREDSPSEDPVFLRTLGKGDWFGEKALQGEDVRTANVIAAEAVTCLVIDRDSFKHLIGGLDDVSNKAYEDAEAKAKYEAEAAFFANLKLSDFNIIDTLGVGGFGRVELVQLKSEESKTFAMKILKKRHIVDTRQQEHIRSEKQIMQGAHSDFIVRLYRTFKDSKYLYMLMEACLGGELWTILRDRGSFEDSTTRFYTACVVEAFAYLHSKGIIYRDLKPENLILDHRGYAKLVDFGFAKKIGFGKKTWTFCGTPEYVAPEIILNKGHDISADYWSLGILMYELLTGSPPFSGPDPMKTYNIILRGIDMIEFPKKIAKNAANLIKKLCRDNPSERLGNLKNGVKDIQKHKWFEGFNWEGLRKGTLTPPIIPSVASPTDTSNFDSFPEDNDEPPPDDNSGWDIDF", "test": "Inhibition of PRKG1 (unknown origin) assessed as remaining activity at 1 uM by Kinome scan method relative to control"}, "[2]": {"biological_target": "ALK tyrosine kinase receptor (Homo sapiens) (UniProt Q9UM73)", "test": "Inhibition of ALK (unknown origin) assessed as remaining activity at 1 uM by Kinome scan method relative to control", "how_it_was_run": "(§1)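 Active-site-dependent competition-binding (KINOMEscan) panel of 468 kinases, test compound at 1 μM (from a 10 mM DMSO stock). Read-out is ctrl% = (test signal − positive control signal)/(negative control signal − positive control signal) × 100. DMSO is the negative control (100%) and a control compound is the positive control (0%). Lower ctrl% means tighter binding.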"}, "[3]": {"biological_target": "Phosphatidylinositol 5-phosphate 4-kinase type-2 gamma (Homo sapiens) (UniProt Q8TBX8)", "test": "Inhibition of PIP5K2C (unknown origin) assessed as remaining activity at 1 uM by Kinome scan method relative to control"}, "[4]": {"biological_target": "G protein-coupled receptor kinase 4 (Homo sapiens) (UniProt P32298)", "sequence (P32298 whole entry, looked up)": "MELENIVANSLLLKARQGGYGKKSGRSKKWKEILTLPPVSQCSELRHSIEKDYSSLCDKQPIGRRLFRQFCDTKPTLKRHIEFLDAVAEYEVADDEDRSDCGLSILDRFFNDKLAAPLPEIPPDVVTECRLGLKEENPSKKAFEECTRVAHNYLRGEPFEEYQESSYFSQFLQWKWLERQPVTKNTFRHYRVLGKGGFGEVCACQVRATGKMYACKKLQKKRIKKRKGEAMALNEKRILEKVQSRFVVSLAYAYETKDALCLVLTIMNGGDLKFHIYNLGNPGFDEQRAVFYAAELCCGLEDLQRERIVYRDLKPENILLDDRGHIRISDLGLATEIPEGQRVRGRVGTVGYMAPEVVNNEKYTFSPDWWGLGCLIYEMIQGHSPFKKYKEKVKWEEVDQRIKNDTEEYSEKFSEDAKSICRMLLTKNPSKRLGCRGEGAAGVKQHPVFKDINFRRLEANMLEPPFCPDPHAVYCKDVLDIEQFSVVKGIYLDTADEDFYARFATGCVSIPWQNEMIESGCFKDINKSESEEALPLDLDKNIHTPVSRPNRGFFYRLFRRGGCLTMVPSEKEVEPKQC", "test": "Inhibition of GRK4 (unknown origin) assessed as remaining activity at 1 uM by Kinome scan method relative to control"}, "[5]": {"biological_target": "Mitogen-activated protein kinase 15 (Homo sapiens) (UniProt Q8TD08)", "test": "Inhibition of ERK8 (unknown origin) assessed as remaining activity at 1 uM by Kinome scan method relative to control"}, "[6]": {"biological_target": "Tyrosine-protein kinase JAK3 (Homo sapiens) (UniProt P52333)", "test": "Inhibition of JAK3 JH1 domain (unknown origin) assessed as remaining activity at 1 uM by Kinome scan method relative to control"}, "[7]": {"biological_target": "Mitogen-activated protein kinase kinase kinase 11 (Homo sapiens) (UniProt Q16584)", "sequence (Q16584 whole entry, looked up)": "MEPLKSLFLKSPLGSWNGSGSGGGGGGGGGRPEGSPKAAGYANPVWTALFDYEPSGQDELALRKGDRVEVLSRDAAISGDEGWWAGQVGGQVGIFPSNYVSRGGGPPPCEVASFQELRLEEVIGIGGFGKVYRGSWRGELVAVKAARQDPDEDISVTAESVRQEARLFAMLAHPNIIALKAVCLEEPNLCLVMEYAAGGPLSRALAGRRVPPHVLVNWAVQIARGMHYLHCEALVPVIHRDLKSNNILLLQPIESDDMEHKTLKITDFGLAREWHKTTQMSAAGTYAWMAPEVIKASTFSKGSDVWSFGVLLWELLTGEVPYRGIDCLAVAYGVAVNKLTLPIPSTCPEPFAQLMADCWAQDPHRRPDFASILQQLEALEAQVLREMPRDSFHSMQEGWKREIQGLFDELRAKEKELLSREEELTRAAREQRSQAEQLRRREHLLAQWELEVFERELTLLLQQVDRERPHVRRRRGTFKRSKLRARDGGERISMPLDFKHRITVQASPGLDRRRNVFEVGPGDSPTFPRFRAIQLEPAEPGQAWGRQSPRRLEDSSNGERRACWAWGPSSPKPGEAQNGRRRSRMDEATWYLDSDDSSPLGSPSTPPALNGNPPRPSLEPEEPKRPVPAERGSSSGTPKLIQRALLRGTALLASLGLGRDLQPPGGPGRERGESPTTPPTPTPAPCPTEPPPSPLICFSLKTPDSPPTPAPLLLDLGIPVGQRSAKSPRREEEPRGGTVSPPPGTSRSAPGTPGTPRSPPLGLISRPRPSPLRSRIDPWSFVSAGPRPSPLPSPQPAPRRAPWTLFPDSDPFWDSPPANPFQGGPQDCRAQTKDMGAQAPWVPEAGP", "test": "Inhibition of MLK3 (unknown origin) assessed as remaining activity at 1 uM by Kinome scan method relative to control"}, "[8]": {"biological_target": "T1, Serine/threonine-protein kinase 3 (Homo sapiens, UniProt Q13188)", "T1 sequence (Q13188 whole entry)": "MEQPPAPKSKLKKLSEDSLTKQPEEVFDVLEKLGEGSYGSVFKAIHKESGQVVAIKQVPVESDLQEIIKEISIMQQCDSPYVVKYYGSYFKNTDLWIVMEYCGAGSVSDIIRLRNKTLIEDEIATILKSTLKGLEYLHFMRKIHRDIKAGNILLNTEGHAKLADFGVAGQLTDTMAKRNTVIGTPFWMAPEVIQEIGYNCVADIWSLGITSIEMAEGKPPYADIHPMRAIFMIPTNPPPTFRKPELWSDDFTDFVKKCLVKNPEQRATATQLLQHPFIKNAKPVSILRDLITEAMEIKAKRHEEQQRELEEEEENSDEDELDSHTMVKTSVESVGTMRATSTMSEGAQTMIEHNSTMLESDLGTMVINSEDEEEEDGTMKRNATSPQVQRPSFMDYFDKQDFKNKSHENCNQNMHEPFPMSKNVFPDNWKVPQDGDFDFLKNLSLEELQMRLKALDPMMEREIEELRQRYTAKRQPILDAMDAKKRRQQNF", "test": "Inhibition of recombinant His-tagged full-length MST2 (unknown origin) expressing in Escherichia coli assessed as MOB1a phosphorylation level incubated for 30 min in the presence of 10 uM ATP by immunoblot analysis"}, "[9]": {"tested_on": "Tyrosine-protein kinase ABL1 (Homo sapiens), P00519 [T315I]", "test": "Inhibition of ABL1 T315I mutant (unknown origin) assessed as remaining activity at 1 uM by Kinome scan method relative to control", "how_it_was_run": "as §1"}, "[10]": {"biological_target": "Serine/threonine-protein kinase 38-like (Homo sapiens) (UniProt Q9Y2H1)", "test": "Inhibition of NDR2 (unknown origin) assessed as remaining activity at 1 uM by Kinome scan method relative to control"}, "[11]": {"biological_target": "cGMP-dependent protein kinase 2 (Homo sapiens) (UniProt Q13237)", "sequence (Q13237 whole entry)": "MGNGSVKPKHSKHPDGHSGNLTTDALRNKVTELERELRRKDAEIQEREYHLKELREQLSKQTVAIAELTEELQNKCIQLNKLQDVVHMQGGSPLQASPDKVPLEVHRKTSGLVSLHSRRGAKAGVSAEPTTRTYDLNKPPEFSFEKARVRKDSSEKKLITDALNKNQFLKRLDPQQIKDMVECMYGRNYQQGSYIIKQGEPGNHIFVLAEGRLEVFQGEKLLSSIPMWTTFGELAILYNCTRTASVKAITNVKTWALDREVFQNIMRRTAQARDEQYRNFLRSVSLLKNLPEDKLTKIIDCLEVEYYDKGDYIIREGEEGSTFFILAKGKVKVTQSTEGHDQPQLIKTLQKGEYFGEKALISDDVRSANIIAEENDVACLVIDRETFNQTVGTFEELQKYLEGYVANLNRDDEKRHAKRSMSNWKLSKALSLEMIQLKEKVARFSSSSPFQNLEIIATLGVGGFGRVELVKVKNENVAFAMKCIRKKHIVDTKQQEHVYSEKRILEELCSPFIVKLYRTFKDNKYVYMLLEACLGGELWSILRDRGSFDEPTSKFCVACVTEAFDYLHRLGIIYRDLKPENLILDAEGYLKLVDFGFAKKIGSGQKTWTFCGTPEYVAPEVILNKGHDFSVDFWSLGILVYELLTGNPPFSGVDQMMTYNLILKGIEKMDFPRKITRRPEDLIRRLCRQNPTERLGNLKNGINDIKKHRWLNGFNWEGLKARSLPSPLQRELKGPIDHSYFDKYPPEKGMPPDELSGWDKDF", "test": "Inhibition of PRKG2 (unknown origin) assessed as remaining activity at 1 uM by Kinome scan method relative to control"}, "[12]": {"biological_target": "SRSF protein kinase 1 (Homo sapiens) (UniProt Q96SB4)", "test": "Inhibition of SRPK1 (unknown origin) assessed as remaining activity at 1 uM by Kinome scan method relative to control"}, "[13]": {"species_on_record": "Homo sapiens", "test": "Inhibition of recombinant His-tagged full-length MST1 Y101F/D109A mutant (unknown origin) expressing in Escherichia coli assessed as GST-tagged MOB1 phosphorylation level at 0.01 to 1 uM incubated for 15 min by immunoblot analysis", "settings": "dose 0.01-1 µM"}, "[14]": {"biological_target": "Serine/threonine-protein kinase DCLK3 (Homo sapiens) (UniProt Q9C098)", "sequence (Q9C098 whole entry)": "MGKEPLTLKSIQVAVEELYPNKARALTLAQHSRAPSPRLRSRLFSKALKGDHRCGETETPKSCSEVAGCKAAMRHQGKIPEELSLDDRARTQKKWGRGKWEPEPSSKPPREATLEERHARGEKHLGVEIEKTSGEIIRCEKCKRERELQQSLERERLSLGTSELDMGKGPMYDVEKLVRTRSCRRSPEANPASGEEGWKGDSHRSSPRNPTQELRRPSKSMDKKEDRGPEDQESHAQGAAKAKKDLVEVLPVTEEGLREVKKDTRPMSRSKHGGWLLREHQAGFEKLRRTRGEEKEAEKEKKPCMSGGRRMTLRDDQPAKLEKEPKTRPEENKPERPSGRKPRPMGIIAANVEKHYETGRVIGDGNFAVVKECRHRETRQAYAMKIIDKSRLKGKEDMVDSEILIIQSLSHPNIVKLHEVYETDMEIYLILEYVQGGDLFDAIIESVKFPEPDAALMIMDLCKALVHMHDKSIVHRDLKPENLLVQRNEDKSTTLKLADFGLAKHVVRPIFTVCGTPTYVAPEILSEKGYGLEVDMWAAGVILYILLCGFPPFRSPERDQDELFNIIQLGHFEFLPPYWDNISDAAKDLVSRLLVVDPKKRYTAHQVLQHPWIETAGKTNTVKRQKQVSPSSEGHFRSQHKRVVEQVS", "test": "Inhibition of DCAMKL3 (unknown origin) assessed as remaining activity at 1 uM by Kinome scan method relative to control"}, "[15]": {"biological_target": "Serine/threonine-protein kinase 24 (Homo sapiens, UniProt Q9Y6E0)", "test": "Inhibition of MST3 (unknown origin) in presence of ATP by enzymatic assay"}, "[16]": {"biological_target": "Hormonally up-regulated neu tumor-associated kinase (Homo sapiens) (UniProt P57058)", "test": "Inhibition of HUNK (unknown origin) assessed as remaining activity at 1 uM by Kinome scan method relative to control"}, "[17]": {"biological_target": "T1, Serine/threonine-protein kinase 3", "test": "Inhibition of recombinant His-tagged full-length MST2 (unknown origin) expressing in Escherichia coli assessed as MOB1a phosphorylation level incubated for 30 min in the presence of 300 uM ATP by immunoblot analysis"}, "[18]": {"biological_target": "Insulin receptor-related protein (Homo sapiens) (UniProt P14616)", "test": "Inhibition of INSRR (unknown origin) assessed as remaining activity at 1 uM by Kinome scan method relative to control"}, "[19]": {"biological_target": "Myotonin-protein kinase (Homo sapiens) (UniProt Q09013)", "test": "Inhibition of DMPK (unknown origin) assessed as remaining activity at 1 uM by Kinome scan method relative to control"}, "[20]": {"test": "Inhibition of recombinant His-tagged full-length MST1 Y101F/D109A mutant (unknown origin) expressing in Escherichia coli assessed as MOB1 phosphorylation level incubated for 15 min by immunoblot analysis", "parameters": "species or system Homo sapiens"}, "[21]": {"tested_on": "Mast/stem cell growth factor receptor Kit (Homo sapiens), P10721 [A829P]", "sequence (P10721 whole entry A829P)": "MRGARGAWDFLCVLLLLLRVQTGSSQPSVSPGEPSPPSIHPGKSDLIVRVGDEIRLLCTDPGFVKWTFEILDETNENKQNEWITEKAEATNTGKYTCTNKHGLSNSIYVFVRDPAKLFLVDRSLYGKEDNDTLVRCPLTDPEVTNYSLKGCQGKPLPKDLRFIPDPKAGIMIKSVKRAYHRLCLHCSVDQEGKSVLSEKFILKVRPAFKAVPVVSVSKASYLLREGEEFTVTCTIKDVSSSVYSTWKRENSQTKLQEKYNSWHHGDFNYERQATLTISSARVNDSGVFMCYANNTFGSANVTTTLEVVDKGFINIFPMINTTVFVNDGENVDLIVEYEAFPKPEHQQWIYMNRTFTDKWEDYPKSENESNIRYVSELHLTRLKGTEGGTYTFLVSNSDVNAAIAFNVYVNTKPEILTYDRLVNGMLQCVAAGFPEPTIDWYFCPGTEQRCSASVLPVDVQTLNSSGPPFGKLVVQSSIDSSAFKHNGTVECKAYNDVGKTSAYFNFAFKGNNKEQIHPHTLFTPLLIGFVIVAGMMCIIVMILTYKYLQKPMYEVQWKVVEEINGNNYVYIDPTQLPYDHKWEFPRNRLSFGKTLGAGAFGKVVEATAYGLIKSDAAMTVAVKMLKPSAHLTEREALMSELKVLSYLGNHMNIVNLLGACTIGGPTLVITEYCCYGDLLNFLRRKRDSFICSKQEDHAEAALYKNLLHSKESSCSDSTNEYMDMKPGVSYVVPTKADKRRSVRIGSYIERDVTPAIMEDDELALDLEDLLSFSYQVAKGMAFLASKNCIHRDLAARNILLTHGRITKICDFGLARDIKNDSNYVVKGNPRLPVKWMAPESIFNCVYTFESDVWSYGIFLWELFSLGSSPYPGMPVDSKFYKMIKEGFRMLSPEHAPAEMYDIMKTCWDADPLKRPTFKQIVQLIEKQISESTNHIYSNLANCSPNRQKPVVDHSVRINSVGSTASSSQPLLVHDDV", "test": "Inhibition of KIT A829P mutant (unknown origin) assessed as remaining activity at 1 uM by Kinome scan method relative to control"}, "[22]": {"biological_target": "Protein kinase C theta type (Homo sapiens) (UniProt Q04759)", "test": "Inhibition of PRKCQ (unknown origin) assessed as remaining activity at 1 uM by Kinome scan method relative to control"}, "[23]": {"biological_target": "Insulin receptor (Homo sapiens) (UniProt P06213)", "test": "Inhibition of INSR (unknown origin) assessed as remaining activity at 1 uM by Kinome scan method relative to control"}, "[24]": {"biological_target": "Serine/threonine-protein kinase 33 (Homo sapiens) (UniProt Q9BYT3)", "sequence (Q9BYT3 whole entry, looked up)": "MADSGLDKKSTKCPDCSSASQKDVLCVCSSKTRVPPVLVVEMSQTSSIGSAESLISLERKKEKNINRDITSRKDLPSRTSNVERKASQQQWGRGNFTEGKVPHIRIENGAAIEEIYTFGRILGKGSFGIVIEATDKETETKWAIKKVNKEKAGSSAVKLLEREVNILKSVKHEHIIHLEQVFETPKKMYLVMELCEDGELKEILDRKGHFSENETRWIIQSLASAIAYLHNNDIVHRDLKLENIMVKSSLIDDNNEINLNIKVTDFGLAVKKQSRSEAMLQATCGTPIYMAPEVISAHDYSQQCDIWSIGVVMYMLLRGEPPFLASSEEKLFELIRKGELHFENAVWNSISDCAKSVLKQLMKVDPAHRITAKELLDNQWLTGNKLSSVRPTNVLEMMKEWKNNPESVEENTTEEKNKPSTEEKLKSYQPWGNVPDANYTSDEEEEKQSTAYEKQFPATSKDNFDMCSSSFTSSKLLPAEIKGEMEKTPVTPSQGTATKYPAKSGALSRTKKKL", "test": "Inhibition of STK33 (unknown origin) assessed as remaining activity at 1 uM by Kinome scan method relative to control"}, "[25]": {"biological_target": "Interleukin-1 receptor-associated kinase 3 (Homo sapiens) (UniProt Q9Y616)", "test": "Inhibition of IRAK3 (unknown origin) assessed as remaining activity at 1 uM by Kinome scan method relative to control"}}, "note": "Activity calls are given as the source filed them. No cut-off for these calls is given here."}
{"compound": "CN1C(=O)c2sccc2N(C)c2nc(Nc3ccc(S(N)(=O)=O)cc3)ncc21", "values": [{"measurement": "Activity", "setting": "[1]", "result": 98, "unit": "%"}, {"measurement": "Activity", "setting": "[2]", "result": 94, "unit": "%"}, {"measurement": "Activity", "setting": "[3]", "result": 8, "unit": "%"}, {"measurement": "Activity", "setting": "[4]", "result": 99, "unit": "%"}, {"measurement": "Activity", "setting": "[5]", "result": 79, "unit": "%"}, {"measurement": "Activity", "setting": "[6]", "result": 73, "unit": "%"}, {"measurement": "Activity", "setting": "[7]", "result": 100, "unit": "%"}, {"measurement": "IC50", "setting": "[8]", "result": 34, "unit": "nM"}, {"measurement": "Activity", "setting": "[9]", "result": 15, "unit": "%"}, {"measurement": "Activity", "setting": "[10]", "result": 82, "unit": "%"}, {"measurement": "Activity", "setting": "[11]", "result": 95, "unit": "%"}, {"measurement": "Activity", "setting": "[12]", "result": 65, "unit": "%"}, {"measurement": "inhibition", "setting": "[13]", "result": "Active"}, {"measurement": "Activity", "setting": "[14]", "result": 100, "unit": "%"}, {"measurement": "IC50", "setting": "[15]", "result": 44.8, "unit": "nM"}, {"measurement": "Activity", "setting": "[16]", "result": 84, "unit": "%"}, {"measurement": "IC50", "setting": "[17]", "result": 1500, "unit": "nM"}, {"measurement": "Activity", "setting": "[18]", "result": 100, "unit": "%"}, {"measurement": "Activity", "setting": "[19]", "result": 100, "unit": "%"}, {"measurement": "IC50", "setting": "[20]", "result": 1390, "unit": "nM"}, {"measurement": "Activity", "setting": "[21]", "result": 91, "unit": "%"}, {"measurement": "Activity", "setting": "[22]", "result": 99, "unit": "%"}, {"measurement": "Activity", "setting": "[23]", "result": 98, "unit": "%"}, {"measurement": "Activity", "setting": "[24]", "result": 97, "unit": "%"}, {"measurement": "Activity", "setting": "[25]", "result": 100, "unit": "%"}]}
